SMILES strings stand for the structures.

The results in this text go back to ChEMBL document CHEMBL2034814, “Synthesis and evaluation of γ-lactam analogs of PGE₂ as EP4 and EP2/EP4 agonists” (Bioorg Med Chem, 2012).

Series [1] deals with T1, Prostaglandin E2 receptor EP3 subtype (Mus musculus, UniProt P30557).
T1 sequence (P30557 whole entry): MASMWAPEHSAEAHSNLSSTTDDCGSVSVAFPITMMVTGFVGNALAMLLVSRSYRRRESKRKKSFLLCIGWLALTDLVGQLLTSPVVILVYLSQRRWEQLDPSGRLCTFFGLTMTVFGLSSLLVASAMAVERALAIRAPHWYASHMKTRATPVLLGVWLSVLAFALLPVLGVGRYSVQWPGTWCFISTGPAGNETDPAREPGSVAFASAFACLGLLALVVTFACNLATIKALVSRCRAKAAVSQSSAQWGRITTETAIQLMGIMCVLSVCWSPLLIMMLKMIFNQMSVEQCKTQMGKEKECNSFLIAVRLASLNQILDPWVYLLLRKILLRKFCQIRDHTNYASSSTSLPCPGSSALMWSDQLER
As to the kind of experiment: Displacement of [3H]PGE2 from mouse EP3 receptor expressed in CHO cells after 60 mins by scintillation counting. Type of series: cell-based. On the technique in general: Loss of bound radioactivity is the signal in a displacement assay; it reports binding, not function.

Series [2] has as its system Rattus norvegicus. The series is described as follows: Induction of bone fracture healing in CrJ:CD(SD)IGS rat assessed as breaking strength of fractured fibulae at 100 ug/kg administered tropically as PLGA microsphere formulation measured after 17 days relative to control. Type of series: functional. Put shortly:
(§1)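 Male Sprague–Dawley rats, 8 weeks old. Under sodium pentobarbital (30–50 mg/kg) the left fibula midshaft was exposed and cut. Compound in PLGA microspheres injected topically at the fracture. At 17 days fibulae removed for three-point destructive bending; breaking strength expressed as % of the mean of nonfractured fibulae from intact rats, with vehicle-treated fractured controls.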

Series [3] relates to Rattus norvegicus. As to the kind of experiment: Induction of bone fracture healing in CrJ:CD(SD)IGS rat assessed as breaking strength of fractured fibulae at 10 ug/kg administered tropically as PLGA microsphere formulation measured after 17 days relative to control. Format: functional. Summed up: as §1
Series [4] in a line: Drug release from PLGA microsphere assessed as compound remaining in microsphere at 100 ug/ml after 28 days. The following applies: 672 h. Format: physicochemical.
Series [5] concerns Rattus norvegicus. As to the kind of experiment: Induction of bone fracture healing in CrJ:CD(SD)IGS rat assessed as breaking strength of fractured fibulae at 3 ug/kg administered tropically as PLGA microsphere formulation measured after 17 days relative to control. Type of series: functional. Put shortly:
as §1

Series [6] can be described thus: Drug release from PLGA microsphere assessed as compound remaining in microsphere at 100 ug/ml after 7 days. The following applies: 168 h. Format: physicochemical.
Series [7] is described as follows: Drug release from PLGA microsphere assessed as compound remaining in microsphere at 100 ug/ml after 14 days. Type of series: physicochemical. To be noted: 336 h.
Series [8] can be described thus: Drug release from PLGA microsphere assessed as compound remaining in microsphere at 100 ug/ml after 21 days. Type of series: physicochemical. The following applies: 504 h.
The target in series [9] is Prostaglandin E2 receptor EP2 subtype (Rattus norvegicus, UniProt Q62928). The series is described as follows: Agonist activity at rat EP2 receptor expressed in CHO cells assessed as cAMP production after 10 mins by radioimmunoassay. Type of series: functional, cell-based. Put shortly: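 CHO cells expressing rat EP2 receptor, seeded 1 × 10^5 cells/well and grown 2 days; washed, incubated 10 min at 37 °C in MEM with 2 µM diclofenac, then preincubated 10 min in assay medium with 1% BSA. Compound added, 10 min at 37 °C, stopped with ice-cold 10% trichloroacetic acid; cAMP measured by radioimmunoassay.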
On the technique in general: cAMP levels reflect the balance of adenylyl cyclase and phosphodiesterase activity.

The subject of series [10] is Rattus norvegicus. The series is described as follows: Induction of bone fracture healing in CrJ:CD(SD)IGS rat assessed as breaking strength of fractured fibulae at 30 ug/kg administered tropically as PLGA microsphere formulation measured after 17 days relative to control. Format: functional. Put shortly:
as §1

For series [11], the system named is Rattus norvegicus. As to the kind of experiment: Induction of bone fracture healing in CrJ:CD(SD)IGS rat assessed as breaking strength of fractured fibulae administered tropically as PLGA microsphere formulation measured after 17 days relative to control. Type of series: functional, organism-based. Put shortly:
as §1

The target in series [12] is T2, Prostaglandin E2 receptor EP1 subtype (Mus musculus, UniProt P35375).
T2 sequence (P35375 whole entry): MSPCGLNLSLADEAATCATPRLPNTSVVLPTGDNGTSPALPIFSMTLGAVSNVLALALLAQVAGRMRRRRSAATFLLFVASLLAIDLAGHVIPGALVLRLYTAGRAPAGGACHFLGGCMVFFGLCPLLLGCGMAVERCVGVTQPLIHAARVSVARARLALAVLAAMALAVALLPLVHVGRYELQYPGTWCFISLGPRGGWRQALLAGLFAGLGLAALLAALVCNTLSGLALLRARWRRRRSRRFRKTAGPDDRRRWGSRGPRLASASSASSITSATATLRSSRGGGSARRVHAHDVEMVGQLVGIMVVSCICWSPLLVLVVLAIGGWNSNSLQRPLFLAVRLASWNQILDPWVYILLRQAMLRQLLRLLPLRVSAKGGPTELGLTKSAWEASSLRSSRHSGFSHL
As to the kind of experiment: Displacement of [3H]PGE2 from mouse EP1 receptor expressed in CHO cells after 20 mins by scintillation counting. Format: cell-based.

Series [13] has as its target Prostaglandin E2 receptor EP4 subtype (Rattus norvegicus, UniProt P43114). The series is described as follows: Agonist activity at rat EP4 receptor expressed in CHO cells assessed as cAMP production after 10 mins by radioimmunoassay. Format: functional, cell-based.
Series [14] addresses Prostaglandin E2 receptor EP4 subtype (Mus musculus, UniProt P32240). The series is described as follows: Displacement of [3H]PGE2 from mouse EP4 receptor expressed in CHO cells after 60 mins by scintillation counting. Format: cell-based.
Series [15] addresses Prostaglandin E2 receptor EP2 subtype (Mus musculus, UniProt Q62053). As to the kind of experiment: Displacement of [3H]PGE2 from mouse EP2 receptor expressed in CHO cells after 60 mins by scintillation counting. Format: cell-based.
Series [16] has as its system Rattus norvegicus. As to the kind of experiment: Induction of bone fracture healing in CrJ:CD(SD)IGS rat assessed as breaking strength of fractured fibulae at 300 ug/kg administered tropically as PLGA microsphere formulation measured after 17 days relative to control. Type of series: functional. Summed up: as §1
Series [17] concerns Rattus norvegicus. The series is described as follows: Induction of bone fracture healing in CrJ:CD(SD)IGS rat assessed as breaking strength of fractured fibulae at 1 ug/kg administered tropically as PLGA microsphere formulation measured after 17 days relative to control. Type of series: functional. Summed up: as §1
Series [18] deals with Rattus norvegicus. The series is described as follows: Toxicity in CrJ:CD(SD)IGS rat assessed as change in heart rate at 1000 ug/kg, administered tropically as PLGA microsphere formulation. To be noted: in vivo, topical_or_ocular, 1 mg/kg. Type of series: organism-based. Put shortly:
(§2)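 Male Sprague–Dawley rats, 7–9 weeks old, anesthetized with urethane (1.5 g/kg, sc); compound given as PLGA microsphere formulation, with heart rate and mean blood pressure monitored.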

Series [19] concerns Rattus norvegicus. As to the kind of experiment: Toxicity in CrJ:CD(SD)IGS rat assessed as change in heart rate at 3000 ug/kg, administered tropically as PLGA microsphere formulation. Type of series: organism-based. The following applies: in vivo, topical_or_ocular, 3 mg/kg. Summed up:
as §2

The subject of series [20] is Rattus norvegicus. The series is described as follows: Toxicity in CrJ:CD(SD)IGS rat assessed as change in heart rate at 300 ug/kg, administered tropically as PLGA microsphere formulation. Type of series: organism-based. To be noted: in vivo, topical_or_ocular, 0.3 mg/kg. Put shortly:
as §2

The test system of series [21] is Rattus norvegicus. The series is described as follows: Toxicity in CrJ:CD(SD)IGS rat assessed as change in mean blood pressure at 1000 ug/kg administered tropically as PLGA microsphere formulation. Type of series: organism-based. The following applies: in vivo, topical_or_ocular, 1 mg/kg. Put shortly:
as §2

In series [22] the test system is Rattus norvegicus. The series is described as follows: Toxicity in CrJ:CD(SD)IGS rat assessed as change in mean blood pressure at 300 ug/kg administered tropically as PLGA microsphere formulation. Type of series: organism-based. To be noted: in vivo, topical_or_ocular, 0.3 mg/kg. Put shortly: as §2
Series [23] relates to Rattus norvegicus. The series is described as follows: Toxicity in CrJ:CD(SD)IGS rat assessed as change in mean blood pressure at 3000 ug/kg administered tropically as PLGA microsphere formulation. Type of series: organism-based. The following applies: in vivo, topical_or_ocular, 3 mg/kg. Put shortly: as §2
A short description of series [24]: Drug release from PLGA microsphere assessed as compound remaining in microsphere at 100 ug/ml after 14 days in presence of 5% methanol. Type of series: physicochemical. To be noted: 336 h.
Series [25] in a line: Drug release from PLGA microsphere assessed as compound remaining in microsphere at 100 ug/ml after 21 days in presence of 5% methanol. Type of series: physicochemical. To be noted: 504 h.
Series [26] is described as follows: Drug release from PLGA microsphere assessed as compound remaining in microsphere at 100 ug/ml after 28 days in presence of 5% methanol. Format: physicochemical. The following applies: 672 h.
Series [27] in a line: Drug release from PLGA microsphere assessed as compound remaining in microsphere at 100 ug/ml after 7 days in presence of 5% methanol. To be noted: 168 h. Format: physicochemical.

Chain of Prostaglandin E2 receptor EP2 subtype (Rattus norvegicus, UniProt Q62928) (Q62928 whole entry): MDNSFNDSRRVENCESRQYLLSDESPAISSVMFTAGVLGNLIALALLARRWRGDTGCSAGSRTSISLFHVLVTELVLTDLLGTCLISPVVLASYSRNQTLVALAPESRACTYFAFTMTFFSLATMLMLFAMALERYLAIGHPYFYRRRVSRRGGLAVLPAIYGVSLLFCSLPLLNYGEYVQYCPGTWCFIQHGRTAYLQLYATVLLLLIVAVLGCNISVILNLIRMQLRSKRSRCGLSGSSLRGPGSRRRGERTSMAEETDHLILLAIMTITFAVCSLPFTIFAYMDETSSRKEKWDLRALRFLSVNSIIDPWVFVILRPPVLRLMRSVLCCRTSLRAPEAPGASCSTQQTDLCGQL
Chain of Prostaglandin E2 receptor EP2 subtype (Mus musculus, UniProt Q62053) (Q62053 whole entry): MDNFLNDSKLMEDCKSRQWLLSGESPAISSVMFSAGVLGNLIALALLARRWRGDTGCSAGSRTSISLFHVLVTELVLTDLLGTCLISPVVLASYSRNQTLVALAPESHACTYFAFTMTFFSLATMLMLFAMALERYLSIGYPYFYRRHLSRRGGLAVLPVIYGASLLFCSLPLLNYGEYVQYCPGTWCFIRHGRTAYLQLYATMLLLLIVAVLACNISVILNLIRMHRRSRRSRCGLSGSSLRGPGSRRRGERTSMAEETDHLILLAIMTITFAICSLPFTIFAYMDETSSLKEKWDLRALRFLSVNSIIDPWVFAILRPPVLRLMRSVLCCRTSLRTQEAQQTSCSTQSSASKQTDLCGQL
Chain of Prostaglandin E2 receptor EP4 subtype (Rattus norvegicus, UniProt P43114) (P43114 whole entry): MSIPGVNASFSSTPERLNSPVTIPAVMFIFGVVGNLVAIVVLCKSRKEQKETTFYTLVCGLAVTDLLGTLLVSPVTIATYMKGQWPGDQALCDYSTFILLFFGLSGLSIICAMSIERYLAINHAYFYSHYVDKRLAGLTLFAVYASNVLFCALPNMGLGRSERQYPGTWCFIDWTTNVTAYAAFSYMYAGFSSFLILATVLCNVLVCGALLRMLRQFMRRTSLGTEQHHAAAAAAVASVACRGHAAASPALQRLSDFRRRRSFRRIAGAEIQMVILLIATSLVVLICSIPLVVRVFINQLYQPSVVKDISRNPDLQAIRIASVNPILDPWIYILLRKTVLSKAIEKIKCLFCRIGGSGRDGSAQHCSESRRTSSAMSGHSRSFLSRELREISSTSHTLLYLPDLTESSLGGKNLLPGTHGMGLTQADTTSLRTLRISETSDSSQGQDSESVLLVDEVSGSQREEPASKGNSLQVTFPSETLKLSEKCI
Chain of Prostaglandin E2 receptor EP4 subtype (Mus musculus, UniProt P32240) (P32240 whole entry): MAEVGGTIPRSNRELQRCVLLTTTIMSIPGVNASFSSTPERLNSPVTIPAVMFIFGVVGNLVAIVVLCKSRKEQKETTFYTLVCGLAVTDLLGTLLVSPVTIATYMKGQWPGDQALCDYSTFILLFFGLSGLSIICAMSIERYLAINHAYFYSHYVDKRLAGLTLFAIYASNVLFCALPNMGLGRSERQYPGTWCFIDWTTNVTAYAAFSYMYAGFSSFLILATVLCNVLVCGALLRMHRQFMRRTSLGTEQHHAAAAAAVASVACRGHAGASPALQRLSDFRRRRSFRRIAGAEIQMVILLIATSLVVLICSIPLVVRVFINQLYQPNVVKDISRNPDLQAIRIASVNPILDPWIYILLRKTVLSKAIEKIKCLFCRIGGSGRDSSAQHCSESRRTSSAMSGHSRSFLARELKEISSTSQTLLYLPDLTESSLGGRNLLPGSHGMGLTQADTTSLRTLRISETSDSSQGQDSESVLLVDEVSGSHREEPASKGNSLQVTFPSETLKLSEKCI

Turning to `Cc1ccc2nc(-c3cccc(C[C@H](O)/C=C/[C@H]4CCC(=O)N4CCSc4nc(C(=O)O)cs4)c3)oc2c1`, the inhibitory constant (Ki) – broadly, the equilibrium dissociation constant of an inhibitor or competing ligand from its target – was more than 10 µM in series [1], 0.2 µM in series [12], 0.00016 µM in [14] and 0.056 µM in series [15]. For the same compound, the Activity in series [2] is given as 124.6%; in [3], 87.1%; in [4], 87.6%; in series [5], 84.4%; in series [6], 100%; in series [7] it was 95%. The Activity in series [8] is 86.6%; in [10] it was 71.6%; in series [11], “Dose-dependent effect”; in series [16], 167.4%. The concentration giving a half-maximal response (EC50) (usually the concentration giving half of the maximal effect) turned out to be 3.2 µM in [9] and 0.0016 µM in series [13].
For the compound `O=C(O)c1csc(SCCN2C(=O)CC[C@@H]2/C=C/[C@@H](O)Cc2cccc(-c3cc4ccccc4o3)c2)n1`, the Activity in series [17] was 76.1%; in [3] it was 104.2%; in series [4], 60.8%; in series [5], 83.3%; in [6], 95.7%; in series [7], 88.6%. For the same compound, the Activity is 80.1% in series [8], 116.6% in [10] and “Dose-dependent effect” in [11]. The Ki in series [1] was 1.7 µM; in [12], 2.7 µM; in [14], 0.00012 µM; in [15], 0.0021 µM. Also, the EC50 in series [9] stood at 1.5 µM; in [13] it was 0.0053 µM.
For `O=C(O)CCCSCCN1C(=O)CC[C@@H]1/C=C/[C@@H](O)Cc1cccc(-c2cc3ccccc3o2)c1`, the Activity in series [18] is listed as 104.6%; in series [19], 111.4%; in [2], 136.3%; in series [20] it was 106.3%; in series [4], 46.3%; in series [6], 94.8%. Moreover, the Activity in series [7] was 91.1%; in [8], 83.5%; in [21], 98.2%; in series [10] it was 95.4%; in series [11], “Dose-dependent effect”; in series [22] it was 98.4%. Also, the results for the Activity in series [16] and in series [23] were 154% and 97.3%, respectively. In addition, the Ki in [1] was more than 10 µM; in series [12] it was more than 10 µM; in series [14], 0.0001 µM; in series [15] it was 2 µM. The 50% effective concentration (EC50) in [13] turned out to be 0.007 µM.
Regarding `Cc1ccc2oc(-c3cccc(C[C@H](O)/C=C/[C@H]4CCC(=O)N4CCSc4nc(C(=O)O)cs4)c3)nc2c1`, the Activity in [24] was determined as 93.1%; in series [25], 85.2%; in series [26], 79.3%; in [2] it was 136%; in [27] it was 99.6%; in [3], 87.7%. The Activity in series [5] is 77.7%; in [10], 98.1%; in series [11] it was “Dose-dependent effect”; in series [16], 144.3%. Further, the Ki is more than 10 µM in [1], 1.3 µM in series [12], 0.00021 µM in [14] and 0.021 µM in series [15]. For the same compound, the concentration giving a half-maximal response (EC50) in series [9] was more than 10 µM; in series [13], 0.0088 µM.
